ChEMBL document CHEMBL1145239 (Bioorg Med Chem Lett, 2005)

Molecular target: Dipeptidyl peptidase 4 (Rattus norvegicus, UniProt P14740)
Assay: Inhibitory concentration against rat dipeptidylpeptidase IV
Outline: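 DPP-IV activity in rat plasma (10-fold diluted) by fluorescence with Gly-Pro-MCA substrate (100 µmol/L solution added); buffer PBS with 0.003% Brij-35. Inhibitor at various concentrations, room temperature, 60 min. Inhibition relative to solvent control; IC50 by logistic analysis.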

Dipeptidyl peptidase 4, sequence (P14740 whole entry): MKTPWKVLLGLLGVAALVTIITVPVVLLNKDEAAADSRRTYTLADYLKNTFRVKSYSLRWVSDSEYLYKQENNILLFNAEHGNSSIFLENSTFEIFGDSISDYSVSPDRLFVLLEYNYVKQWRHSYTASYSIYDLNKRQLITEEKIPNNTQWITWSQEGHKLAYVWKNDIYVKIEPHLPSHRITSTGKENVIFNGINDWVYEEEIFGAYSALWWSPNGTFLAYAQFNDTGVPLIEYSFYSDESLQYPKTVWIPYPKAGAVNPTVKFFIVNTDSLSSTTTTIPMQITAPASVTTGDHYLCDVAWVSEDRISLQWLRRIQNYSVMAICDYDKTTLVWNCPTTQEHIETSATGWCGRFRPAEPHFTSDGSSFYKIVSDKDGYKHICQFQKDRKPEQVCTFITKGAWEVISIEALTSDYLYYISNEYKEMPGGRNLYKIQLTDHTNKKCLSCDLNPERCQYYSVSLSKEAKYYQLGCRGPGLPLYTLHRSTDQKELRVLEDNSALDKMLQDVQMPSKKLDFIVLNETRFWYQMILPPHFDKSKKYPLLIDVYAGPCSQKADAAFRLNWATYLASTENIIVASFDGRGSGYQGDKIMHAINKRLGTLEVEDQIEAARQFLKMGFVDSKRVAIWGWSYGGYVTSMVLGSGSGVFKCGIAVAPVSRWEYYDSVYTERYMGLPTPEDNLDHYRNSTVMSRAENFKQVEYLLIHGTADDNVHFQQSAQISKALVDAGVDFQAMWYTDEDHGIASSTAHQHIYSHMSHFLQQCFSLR

SMILES	IC50 [nM]
COc1ccc(N[C@@H]2CN[C@H](C(=O)N3CCC[C@H]3C#N)C2)cc1	0.28
N#C[C@@H]1CCCN1C(=O)[C@@H]1C[C@H](N)CN1	9.1
N#C[C@@H]1CCCN1C(=O)[C@@H]1C[C@H](NC(=O)Nc2ccccc2)CN1	1.1
N#Cc1ccc(N[C@@H]2CN[C@H](C(=O)N3CCC[C@H]3C#N)C2)cc1C#N	0.17
N#C[C@@H]1CCCN1C(=O)[C@@H]1C[C@H](NS(=O)(=O)c2ccccc2)CN1	3.9
N#Cc1ccc(N[C@@H]2CN[C@H](C(=O)N3CCC[C@H]3C#N)C2)cc1	0.26
N#C[C@@H]1CCCN1C(=O)[C@@H]1C[C@H](NCc2ccccc2)CN1	3
N#C[C@@H]1CCCN1C(=O)[C@@H]1C[C@H](NC(=O)c2ccccc2)CN1	3.8
N#C[C@@H]1CCCN1C(=O)[C@@H]1C[C@H](NCCc2ccccc2)CN1	1.5
COc1ccc(N[C@@H]2CN[C@H](C(=O)N3CCC[C@H]3C#N)C2)cc1OC	0.24
N#C[C@@H]1CCCN1C(=O)[C@@H]1C[C@H](NC2CCCCC2)CN1	3.6
